hERG protect: hERG rescue from dofetilide block, primary screen, cell-based, CHO-hERG, FluxOR thallium flux, dofetilide IC70; Voltage-gated inwardly rectifying potassium channel KCNH2 (Homo sapiens), Q12809; hit rate 0.51% among 310,000; AID 1511, 2009; activation (rescue from dofetilide block), less the hit threshold, % at 10 µM; dofetilide IC70 present;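 active = activation above the mean of controls blocked by dofetilide plus 5 SD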;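 also: thallium influx through hERG after potassium depolarization seen as dye fluorescence rise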
KCNQ1 inh: inhibitors of human KCNQ1 channel, primary screen, cell-based, thallium flux, high-throughput; Potassium voltage-gated channel subfamily KQT member 1 (Homo sapiens), P51787; CHO-K1 KCNQ1, FluxOR thallium flux fluorescence; hits give high values; B-score at 10 µM; hit rate 1.3% among 310,000; AID 2642, 2010;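 active = compounds whose thallium flux B-score, printed positive for inhibition, exceeds three library SD while starting fluorescence stays within three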;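 also: channel opened by potassium depolarization with thallium stimulus after 20 min compound exposure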
Kir21 inh: inhibitors of mouse Kir2.1 inward-rectifier potassium channel. Inward rectifier potassium channel 2 (Mus musculus), P35561. HEK293-Kir2.1, FluxOR thallium flux fluorescence; hits give low values. B-score at 10 µM. hit rate 0.85% among 310,000;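 active = fluorescence ratio B-score at or below minus 3 SD of library scores, with starting-brightness B-score within 2 SD, cut at about -4.2 in these data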;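 also: channel flux triggered by added potassium and thallium sulfate stimulus; B-score of peak minus minimum fluorescence over baseline after thallium stimulus; more negative B-score means stronger Kir2.1 block with less thallium influx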
Target sequence (P35561 whole entry, looked up): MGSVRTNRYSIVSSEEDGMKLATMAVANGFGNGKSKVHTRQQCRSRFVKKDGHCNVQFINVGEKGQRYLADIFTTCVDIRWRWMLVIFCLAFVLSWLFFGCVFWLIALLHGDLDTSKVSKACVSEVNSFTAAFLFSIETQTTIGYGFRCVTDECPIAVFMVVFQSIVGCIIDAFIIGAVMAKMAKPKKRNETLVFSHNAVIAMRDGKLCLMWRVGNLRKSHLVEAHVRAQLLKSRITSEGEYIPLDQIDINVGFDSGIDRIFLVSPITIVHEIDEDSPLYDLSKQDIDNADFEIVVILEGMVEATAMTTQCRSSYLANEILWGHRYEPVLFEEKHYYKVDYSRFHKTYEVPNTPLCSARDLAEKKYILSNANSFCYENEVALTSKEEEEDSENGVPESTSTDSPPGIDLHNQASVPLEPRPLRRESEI
KCNK3 inh: human KCNK3 channel inhibitors, primary screen, CHO cells, FluxOR thallium flux, B-score; Potassium channel subfamily K member 3 (Homo sapiens), O14649; FluxOR fluorescence; hits give low values; AID 602410, 2012; B-score at 10 µM; hit rate 0.84% among 340,000;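 active = B-score under library mean minus 4 SD, starting fluorescence ratio at most library mean plus 5 SD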;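 also: more negative B-score means stronger inhibition of thallium flux through KCNK3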
KCNK9 block: KCNK9 potassium channel inhibitors, primary screen, HEK293 cells, thallium flux. hit rate 1.2% among 310,000. FluxOR thallium flux fluorescence; hits give low values. Potassium channel subfamily K member 9 (Homo sapiens), Q9NPC2. B-score at 10 µM. AID 488922, 2010;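 active = ratio B-score over 3 SD below the library mean, with starting fluorescence within 5 SD of its mean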;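 also: negative B-score means less thallium flux so channel inhibition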
KCNQ1 act: potentiators or activators of KCNQ1 channel, primary screen, cell-based, thallium flux, high-throughput; Potassium voltage-gated channel subfamily KQT member 1 (Homo sapiens), P51787; CHO-K1 KCNQ1, thallium flux FluxOR fluorescence; hits give high values; B-score at 10 µM; hit rate 0.35% among 310,000; AID 2648, 2010;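 active = fluorescence ratio B-score, a plate-corrected score, at least three library SD, with initial intensity B-score within 5 SD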
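System: Stable KCNQ1 CHO-K1 line | Incubation: 90 min dye loading and 20 min compound exposure, both at room temperature | Measure: Ratio B score | Medium: Assay buffer for compound exposure, DMSO matched across wells | Compound dosing: Single-concentration screen | Probe or stimulus: K+/Tl+ depolarizing stimulus | Measured by: Kinetic FluxOR fluorescence, 10 s baseline plus 110 s post-stimulus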
KCNK9 inh conf: KCNK9 potassium channel inhibitors, confirmation, HEK293 cells, thallium flux, duplicate; AID 492992, 2010; FluxOR thallium flux fluorescence; hit rate 43% among 4,900; shares compounds with KCNK9 block; inhibition, % at 10 µM;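 active = thallium signal inhibited by more than 5 SD of the compound-free buffer control wells, on both duplicate plates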
Kir21 sel: mouse Kir2.1 channel inhibition, confirmation, selectivity assay for KCNK9 modulator project, cell-based, HEK293, thallium flux. shares compounds with KCNK9 block. Kir2.1 cells, FluxOR thallium flux fluorescence. inhibition, % at 10 µM. hit rate 4% among 4,900;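 active = thallium signal drop more than 5 SD beyond the mean of the no-compound control wells, seen in both duplicate plates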;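 also: signal is fluorescence rise after thallium addition divided by baseline fluorescence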
KCNK9 uninduced: thallium flux in non-induced HEK293 cells, confirmation, counter-screen for KCNK9 inhibitor project, cell-based, second counter screen, non-induced KCNK9-HEK293 | shares compounds with KCNK9 block | FluxOR thallium flux | inhibition, % at 10 µM | hit rate 40% among 4,900;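 active = thallium signal drop beyond 5 SD of the untreated control mean, on both duplicate plates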
KCNK3 confirm: retest of human KCNK3 channel inhibitors, confirmation, CHO cells, FluxOR thallium flux, triplicate; shares compounds with KCNK3 inh; FluxOR fluorescence; 0% buffer, 100% carvedilol maximal block; ratio percent of control, % at 10 µM; hit rate 99% among 2,400; AID 651638, 2012;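 active = ratio percent of control, averaged over triplicates, above buffer control mean plus 5 SD, cut at about 64% in these data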;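 also: ratio is the fluorescence rise from min to max over baseline after thallium stimulus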
KCNK3 uninduced: thallium flux inhibition in non-induced cells, primary screen, counter-screen for KCNK3 inhibitor project, cell-based, non-induced KCNK3 line, FluxOR thallium, triplicate; shares compounds with KCNK3 inh; non-induced KCNK3 parental cells; hits give low values; thallium flux ratio (lower = more inhibition) at 10 µM; hit rate 40% among 2,400;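 active = thallium flux ratio, averaged over three wells, more than 5 SD below the buffer control mean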;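 also: host cells are CHO cells without KCNK3 induction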
A number is an active result; 0 = inactive; - = no result shown. Rows were chosen to be rich in hits. Some 3.7% of all compounds tested hit in one or more screens of this group.

SMILES | hERG protect | KCNQ1 inh | Kir21 inh | KCNK3 inh | KCNK9 block | KCNQ1 act | KCNK9 inh conf | Kir21 sel | KCNK9 uninduced | KCNK3 confirm | KCNK3 uninduced
COc1cc(CN(C)Cc2cccc3ccccc23)cc([N+](=O)[O-])c1O | 0 | 0 | 0 | 0 | 0 | 0 | - | - | - | - | -
Cc1ccc(S(=O)(=O)N(C)C)cc1NC(=O)COc1ccccc1C(=O)Nc1ccccc1 | 0 | 0 | 0 | 0 | 0 | 0 | - | - | - | - | -
COc1c(Cl)cc(Cl)cc1C(=O)n1nc(C)cc1C | 0 | 0 | 0 | 0 | 0 | 0 | 0 | 0 | 0 | - | -
COc1cc(/C=C(/C#N)C(=O)NC(C)c2ccccc2)cc(OC)c1O (stereo not given) | 0 | 0 | 0 | 0 | 0 | 0 | - | - | - | - | -
COc1ccc(NC(=O)C(c2ccc(OC)cc2)N(Cc2ccco2)C(=O)CC2NC(=O)NC2=O)cc1 (stereo not given) | 0 | 0 | 0 | 0 | 0 | 0 | - | - | - | - | -
C=CCn1c(SCC(=O)Nc2ccccc2)nc2scc(-c3cccs3)c2c1=O | 0 | 0 | 0 | -9.5 | -11 | 0 | 35% | 0 | 34% | 114 | 0
COc1ccc(OC)c(NC(=O)CSc2nc3scc(C)c3c(=O)[nH]2)c1 | 0 | 0 | 0 | 0 | 0 | 0 | - | - | - | - | -
COc1ccc(CN(C(=O)/C=C/c2ccccc2Cl)C2CCS(=O)(=O)C2)cc1 (stereo not given) | 0 | 0 | 0 | -11 | -14 | 0 | 49% | 0 | 32% | 103 | 0.15
CSc1ccc(S(=O)(=O)NCC(=O)OCC(=O)N(C)CC(=O)Nc2ccc(F)cc2)cc1[N+](=O)[O-] | - | - | - | 0 | - | - | - | - | - | - | -
O=C(Nc1cccc(NC(=O)c2cccs2)c1)c1ccc(Br)o1 | 0 | 0 | 0 | -10 | -16 | 0 | 62% | 0 | 0 | 99 | 0
O=C(NCc1ccc2c(c1)OCO2)c1ccc(-c2ccc(Cl)cc2)o1 | 0 | 0 | 0 | -8.9 | -8.6 | 0 | 27% | 0 | 26% | 140 | 0.12
C=CCOc1ccc(CN(C)CC(=O)Nc2ccccc2[N+](=O)[O-])cc1 | 0 | 0 | 0 | -9.5 | 0 | 0 | 0 | 0 | 0 | 99 | 0.16
COc1ccc(-n2nc(C(=O)NCC(=O)Nc3cc(OC)ccc3OC)c3ccccc3c2=O)cc1 | 0 | 0 | 0 | -11 | -14 | 0 | 0 | 0 | 0 | 89 | 0
Cc1ccc(NC2CCCN(C(=O)c3cccc4nccnc34)C2)cc1C (stereo not given) | 0 | 0 | 0 | 0 | 0 | 0 | - | - | - | - | -
COC(=O)C1=C(C)N=C2SC(C#N)=C(N)N2C1c1ccc(OC)cc1 (stereo not given) | 0 | 0 | 0 | -10 | -8.9 | 0 | 50% | 0 | 0 | 112 | 0
Cc1sc(NC(=O)c2ccco2)c(CN2CCN(c3ccc(F)cc3)CC2)c1C | 0 | 0 | 0 | -10 | -15 | 0 | 0 | 0 | 29% | 110 | 0.15
